Source: ChEMBL document CHEMBL5344453, “Selective Recognition of c-KIT 1 G-Quadruplex by Structural Tuning of Heteroaromatic Scaffolds and Side Chains” (ACS Med Chem Lett, 2024)

Assays:
Quadruplex DNA [1] = experiment: Binding affinity to G-quadruplex c-KIT1 5-FAM-GGGAGGGCGCTGGGAGGAGGG-TAMRA-3 (unknown origin) assessed as increase in melting temperature by CD spectra analysis; type: nucleic-acid assay
Quadruplex DNA [2] = experiment: Stabilization of G-quadruplex c-MYC 5-FAM-TGGGGAGGGTGGGGAGGGTGGGGAAGG-TAMRA- 3 (unknown origin) assessed as change in melting temperature at 10 uM incubated for 1 hr in dark condition by FRET-based melting assay; type: nucleic-acid assay
Outline: (§1)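 FRET melting of dual-fluorophore (FAM/TAMRA) tagged G-quadruplex (200 nM) in 60 mM potassium cacodylate, pH 7.4. The screen used 1 μM ligand; dose series used 1, 3, 5, 7 and 10 μM. ΔTm was taken against the Tm of the same oligonucleotide without ligand.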

Quadruplex DNA [3] = experiment: Binding affinity to G-quadruplex VEGF 5-FAM-CGGGGCGGGCCGGGGGCGGGGT-TAMRA-3 (unknown origin) assessed as dissociation constant by fluorescence spectroscopy assay; type: nucleic-acid assay
Outline: (§2)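 Fluorimetric titration of ligand held at 1.0 μM with increasing concentrations of G4 or dsDNA until saturation. Change in ligand fluorescence intensity was fitted for Kd. Run in 100 mM Tris-KCl buffer, pH 7.4.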

[4] = Reduction of c-KIT protein expression in human K562 cells at 6 uM measured after 24 hrs by Western blotting analysis relative to control; type: functional
Outline: (§3)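 K562 cells were treated with ligand (3 and 6 μM or 5.5 and 11 μM). c-KIT protein was measured by Western blot with GAPDH as the housekeeping reference, relative to control.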

Quadruplex DNA [5] = experiment: Stabilization of G-quadruplex c-KIT1 5-FAM-GGGAGGGCGCTGGGAGGAGGG-TAMRA-3 (unknown origin) assessed as change in melting temperature at 7 uM incubated for 1 hr in dark condition by FRET-based melting assay; type: nucleic-acid assay; outline: as §1
Quadruplex DNA [6] = experiment: Binding affinity to G-quadruplex c-KIT 2 5-FAM-GGGCGGGCGCGAGGGAGGGG-TAMRA-3 (unknown origin) assessed as dissociation constant by fluorescence spectroscopy assay; type: nucleic-acid assay; outline: as §2
Quadruplex DNA [7] = experiment: Binding affinity to G-quadruplex VEGF 5-FAM-CGGGGCGGGCCGGGGGCGGGGT-TAMRA-3 (unknown origin) assessed as dissociation constant by measuring thermogram by isothermal titration calorimetry (ITC) assay; type: nucleic-acid assay
Outline: (§4)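 ITC of ligand binding to folded G4 in 100 mM Tris-KCl buffer, pH 7.4. Kd and stoichiometry were obtained from the isothermal heat curve and binding isotherm.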

K562 [8] = experiment: Induction of cell cycle arrest in human K562 cells assessed as accumulation at G0/G1 phase at 6 uM incubated for 24 hrs by propidium iodide based assay; type: functional
Outline: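 K562 cells were treated with ligand (3 and 6 μM or 5.5 and 11 μM) and stained with propidium iodide. The fraction of cells in each cell-cycle phase was determined by flow cytometry.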

Quadruplex DNA [9] = experiment: Binding affinity to G-quadruplex c-MYC 5-FAM-TGGGGAGGGTGGGGAGGGTGGGGAAGG-TAMRA-3 (unknown origin) assessed as dissociation constant by fluorescence spectroscopy assay; type: nucleic-acid assay; outline: as §2
Quadruplex DNA [10] = experiment: Binding affinity to G-quadruplex c-KIT1 5-FAM-GGGAGGGCGCTGGGAGGAGGG-TAMRA-3 (unknown origin) assessed as dissociation constant by fluorescence spectroscopy assay; type: nucleic-acid assay
Quadruplex DNA [11] = experiment: Stabilization of G-quadruplex BCL2 5-FAM-AGGGGCGGGCGCGGGAGGAAGGGGGCGGGAGCGGGGCTG-TAMRA-3 (unknown origin) assessed as change in melting temperature at 1 uM incubated for 1 hr in dark condition by FRET-based melting assay; type: nucleic-acid assay
Outline: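 FRET melting of dual-fluorophore-tagged oligonucleotides (200 nM) in 60 mM potassium cacodylate buffer, pH 7.4, with ligand at 1 μM; ΔTm taken against the ligand-free oligonucleotide Tm as control.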

Quadruplex DNA [12] = experiment: Stabilization of G-quadruplex BCL2 5-FAM-AGGGGCGGGCGCGGGAGGAAGGGGGCGGGAGCGGGGCTG-TAMRA-3 (unknown origin) assessed as change in melting temperature at 10 uM incubated for 1 hr in dark condition by FRET-based melting assay; type: nucleic-acid assay; outline: as §1
Calf thymus DNA = experiment: Binding affinity to calf thymus ds DNA assessed as dissociation constant by fluorescence spectroscopy assay; type: nucleic-acid assay, Bos taurus; outline: as §2
Quadruplex DNA [13] = experiment: Binding affinity to G-quadruplex c-MYC 5-FAM-TGGGGAGGGTGGGGAGGGTGGGGAAGG-TAMRA-3 (unknown origin) assessed as dissociation constant by measuring thermogram by isothermal titration calorimetry (ITC) assay; type: nucleic-acid assay; outline: as §4
K562 [14] = experiment: Induction of apoptosis in human K562 cells assessed as apoptosis incubated for 24 hrs by FITC-Annexin V and PI based flow cytometry; type: functional, cell-based
Outline: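 K562 cells were treated with ligand (3 and 6 μM or 5.5 and 11 μM) and dual-stained with annexin V and PI. Early and late apoptotic populations were quantified by flow cytometry dot plot analysis.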

K562 [15] = experiment: Attenuation of proto-oncogene expression in human c-KIT-positive K562 cells assessed as reduction in c-MYC oncogene expression at 3 uM measured after 24 hrs by qRT-PCR analysis relative to control; type: functional
Outline: (§5)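 K562 cells treated 24 h at two doses per ligand (3 and 6 μM, 5.5 and 11 μM; positive control 2 and 4 μM). c-KIT, c-MYC and BCL-2 mRNA measured by qRT-PCR and normalized to housekeeping gene 18s, relative to untreated control.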

K562 [16] = experiment: Attenuation of proto-oncogene expression in human c-KIT-positive K562 cells assessed as reduction in c-KIT oncogene expression at 3 uM measured after 24 hrs by qRT-PCR analysis relative to control; type: functional; outline: as §5
Quadruplex DNA [17] = experiment: Binding affinity to excessive G-quadruplex c-KIT1 5-FAM-GGGAGGGCGCTGGGAGGAGGG-TAMRA-3 (unknown origin) assessed as fold increase in fluorescence intensity at 1 uM incubated for 1 hr in dark condition by fluorescence spectroscopy assay relative to VEGF; type: nucleic-acid assay
Outline: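 Ligand (1.0 μM) titrated to saturation with increasing G-quadruplex in 100 mM Tris-KCl buffer, pH 7.4. The value is the ratio of the c-KIT 1 fold change in fluorescence intensity to the fold change obtained with VEGF or c-KIT 2.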

[18] = Reduction of c-KIT oncogene expression in human K562 cells transfected with c-KIT plasmid construct assessed as reduction in luciferase expression at 6 uM measured after 36 hrs by luciferase reporter assay; type: functional
Outline: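 K562 cells were transfected with luciferase plasmids carrying the c-KIT, c-MYC or BCL-2 promoter G4. They were then treated with ligand (3 and 6 μM or 5.5 and 11 μM), and relative luciferase expression was measured.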

Quadruplex DNA [19] = experiment: Stabilization of G-quadruplex c-KIT2 5-FAM-GGGCGGGCGCGAGGGAGGGG-TAMRA-3 (unknown origin) assessed as change in melting temperature at 10 uM incubated for 1 hr in dark condition by FRET-based melting assay; type: nucleic-acid assay; outline: as §1
[20] = Reduction of c-KIT protein expression in human K562 cells at 3 uM measured after 24 hrs by Western blotting analysis relative to control; type: functional; outline: as §3

With `CN(C)CCCNC(=O)c1ccc(-n2cc(-c3ccc4[nH]c5ccccc5c4c3)nn2)cc1` the ΔTm (Quadruplex DNA [1]) was 16 °C, the ΔTm (Quadruplex DNA [2]) was 17.3 °C and the Kd (Quadruplex DNA [3]) was 2.9 µM. The inhibition at 6 µM [4] was 65.5%, the ΔTm (Quadruplex DNA [5]) was 26.5 °C and the Kd (Quadruplex DNA [6]) was 2.8 µM. For the same molecule, the Kd (Quadruplex DNA [7]) was 15.9 µM, the Activity (K562 [8]) was 79.7% and the Kd (Quadruplex DNA [9]) was 2.7 µM. The Kd (Quadruplex DNA [10]) was 1.4 µM, the ΔTm (Quadruplex DNA [11]) was 2.2 °C and the ΔTm (Quadruplex DNA [12]) was 12.1 °C. For the same molecule, the Kd (Calf thymus DNA) was 4 µM, the Kd (Quadruplex DNA [13]) was 6.2 µM and the Activity (K562 [14]) was “Dose-Dependent Effect”. For the same molecule, the inhibition at 3 µM (K562 [15]) was 15%, the inhibition at 3 µM (K562 [16]) was 28% and the fold change (FC) (Quadruplex DNA [17]) was 2.8. The inhibition at 6 µM [18] was 69%, the ΔTm (Quadruplex DNA [19]) was 18.1 °C and the inhibition at 3 µM [20] was 23.3%.
